Test results as given in paper PMC10401071 (Cancer Discovery, 2023).

How the values were obtained:
[1] = test system: advanced or metastatic solid tumors; experiment: Antitumor activity, investigator-assessed per RECIST v1.1, PFS by Kaplan–Meier; type: in vivo, human; details: for duration of stable disease: WDLPS; for duration of response: partial response
[2] = Phase Ia dose escalation: dose-limiting toxicities; type: in vivo, human; details: for maximum tolerated dose (MTD): based on DLTs during cycle 1 and BLRM
Procedure, shortened: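 Escalating oral doses, day 1 q21d (10–80 mg) or days 1 and 8 q28d (5–60 mg). DLTs were counted over cycle 1 (21 or 28 days). The MTD was the highest dose with <25% risk of true DLT rate ≥33%, estimated by BLRM with overdose control. The RDE came from a supplementary BLRM on haematologic AEs of interest over the whole treatment period.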

## Cc1c(C(=O)O)ccc2c3n(nc12)[C@@H]1[C@H](C3)N(CC2CC2)[C@@]2(C(=O)Nc3cc(Cl)ccc32)[C@H]1c1cccc(Cl)c1F [brigimadlin]
[1]; 12 patients with DDLPS
  disease control rate: 75%
[1]; All patients (N = 54)
  Complete response: 0 n (%)
  Confirmed objective response: 6 (11.1) n (%)
  Disease control: 40 (74.1) n (%)
  Not evaluable (best overall response): 3 (5.6) n (%)
  Partial response: 6 (11.1) n (%)
  Progressive disease: 11 (20.4) n (%)
  Stable disease: 34 (63.0) n (%)
[1]; D1D8q4w
  overall response rate: 8.0%
[1]; D1D8q4w (n = 25)
  Complete response: 0 n (%)
  Confirmed objective response: 2 (8.0) n (%)
  Disease control: 18 (72.0) n (%)
  Not evaluable (best overall response): 2 (8.0) n (%)
  Partial response: 2 (8.0) n (%)
  Progressive disease: 5 (20.0) n (%)
  Stable disease: 16 (64.0) n (%)
[1]; D1D8q4w arm
  disease control rate: 72.0%
[1]; D1D8q4w arm, 95% CI: 3.7–18.5
  median progression-free survival (PFS): 8.0 months
[1]; D1q3w
  overall response rate: 13.8%
[1]; D1q3w (n = 29)
  Complete response: 0 n (%)
  Confirmed objective response: 4 (13.8) n (%)
  Disease control: 22 (75.9) n (%)
  Not evaluable (best overall response): 1 (3.4) n (%)
  Partial response: 4 (13.8) n (%)
  Progressive disease: 6 (20.7) n (%)
  Stable disease: 18 (62.1) n (%)
[1]; D1q3w arm
  disease control rate: 75.9%
[1]; D1q3w arm, 95% CI: 3.0–20.7
  median progression-free survival (PFS): 10.6 months
[1]; one patient
  duration of stable disease: > 14 months
[1]; the other two patients
  duration of stable disease: ~8 months
[1]; all 54 patients
  disease control rate: 74.1%
[1]; all 54 patients, data cutoff October 24, 2022
  overall response rate: 11.1%
[1]; all seven patients with WDLPS
  PFS: > 7.5 months
[1]; four WDLPS patients, ranging up to about 25 months
  duration of partial response: ≥ 12 months
[1]; of seven patients with WDLPS
  patients achieving PFS ≥14 months: five
  patients achieving a partial response: four
  patients achieving stable disease: three
[1]; of the 12 patients with DDLPS
  patients achieving stable disease: nine
[1]; one patient with MDM2-amplified intrahepatic cholangiocarcinoma
  duration of response: ~12 months
[1]; one patient with MDM2-amplified pancreatic cancer
  duration of response: > 5.5 months
[1]; overall, preliminary analysis, 95% CI: 3.8–13.5
  median progression-free survival (PFS): 8.1 months
[1]; seven patients with WDLPS
  disease control rate: 100%
[1]; single patient (Fig. 3A), MDM2-amplified WDLPS, 20 mg q3w, starting at cycle 2
  tumor reduction (partial response): 31%
[1]; single patient (Fig. 3A), MDM2-amplified WDLPS, cycle 19, dose reduced to 10 mg
  tumor reduction: 47%
[1]; single patient (Fig. 3B), MDM2-amplified WDLPS, 80 mg D1q3w, cycle 3
  tumor reduction (partial response): 32%
[1]; single patient (Fig. 3B), MDM2-amplified WDLPS, at data cutoff
  best tumor reduction: 42%
[1]; single patient (Fig. 3B), MDM2-amplified WDLPS, ongoing at data cutoff
  time on treatment: more than 25 months
[1]; single patient (Fig. 3D), MDM2-amplified cholangiocarcinoma
  time on treatment before progressive disease: 13.3 months
[2]; D1D8q4w arm
  treatment discontinuation due to a DLT in cycle 1: no patient discontinued treatment due to a DLT in cycle 1
[2]; D1D8q4w arm, 5 to 60 mg
  patients with DLTs during the MTD evaluation period (cycle 1): Three
[2]; D1D8q4w
  maximum tolerated dose (MTD): 45 mg
[2]; D1q3w arm
  treatment discontinuation due to a DLT in cycle 1: No patient discontinued treatment due to a DLT in cycle 1
[2]; D1q3w arm, 10 to 80 mg
  patients with DLTs during the MTD evaluation period (cycle 1): Five
[2]; D1q3w
  maximum tolerated dose (MTD): 60 mg
[2]; both arms
  patients with DLTs after the MTD evaluation period: Seven
[2]; q3w, supplementary BLRM analysis of AEs of interest over entire treatment period
  recommended dose for expansion (RDE) for phase Ib: 45 mg
